Results taken from ChEMBL document CHEMBL1135646, “In vitro photodynamic properties of chalcogenopyrylium analogues of the thiopyrylium antitumor agent AA1” (J Med Chem, 2002).

Experiments:
[1] = Distribution coefficient between octanol and phosphate buffer at pH6.0; format: physicochemical; settings: pH 6
Procedure, shortened: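 Shake-flask partitioning between n-octanol and pH 6 phosphate buffer as the aqueous phase. Mixing for 3–5 min, then 1 h settling, with equilibration at 23 °C. Each phase is quantified by UV–visible spectrophotometry, and the result is reported as log P.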

[2] = Ratio of LD50 value to that of EC50 value.; format: functional
[3] = compound evaluated for dark induced toxicity toward COLO-26, murine colon carcinoma cell line; format: cell-based; settings: mouse, COLO-26 (Colon 26) murine colon carcinoma cells; read-out: LD50 (the source's name)
Procedure, shortened: (§1)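 Colo-26 murine colon carcinoma cells were grown in RPMI 1640 with 10% FCS at 37 °C, 5% CO2, and plated at 5×10^3 cells/well the evening before. After two PBS washes, they took dye at various concentrations in HBSS with 1% FCS at 37 °C. They were then washed, left unirradiated, given growth medium, and kept 24 h. Survival was read by MTT, and LD50 is the 50% kill concentration.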

Colon 26 = assay: Effective concentration evaluated in light induced toxicity toward COLO-26, murine colon carcinoma cell line after irradiation with 15 J/cm**2 of 360-800nm light; format: functional, cell-based; settings: Mus musculus, Colon 26, light or radiation study
Procedure, shortened: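 Colo-26 cells in RPMI 1640 with 10% FCS are seeded at 5×10^3 cells/well the evening before. Cells are washed with PBS and given dye in HBSS with 1% FCS for 2 h at 37 °C. After a wash, irradiation in PBS with 1% FCS uses filtered 360–800-nm tungsten-halogen light to 15 J cm⁻². Growth medium is added and cells are held 24 h. MTT read-out; EC50 is the concentration giving 50% cell kill.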

[4] = Lethal dose evaluated in dark induced toxicity toward COLO-26, murine colon carcinoma cell line; settings: mouse, COLO-26 (Colon 26) murine colon carcinoma cells; read-out: LD50 (the source's name); procedure, shortened: as §1

Row | Compound | logD [1] | Ratio [2] | CC50 [3] [nM] | EC50 (Colon 26) [nM] | CC50 [4] [nM]
1 | CN(C)c1ccc(-c2cc(-c3ccc(N)cc3)[se+]c(-c3ccc(N)cc3)c2)cc1 | 1.7 | 3.8 | 1400 | 370 | 
2 | CN(C)c1ccc(-c2cc(-c3ccccc3)[te+]c(-c3ccc(N)cc3)c2)cc1 | 1.9 |  | 600 |  | 
3 | Nc1ccc(-c2cc(-c3ccc(N4CCOCC4)cc3)cc(-c3ccc(N4CCOCC4)cc3)[te+]2)cc1 | 1.6 | 1.3 | 800 | 600 | 
4 | Nc1ccc(-c2cc(-c3ccccc3)cc(-c3ccc(N4CCOCC4)cc3)[se+]2)cc1 | 0.9 |  | 900 |  | 
5 | CN(C)c1ccc(-c2cc(-c3ccccc3)[s+]c(-c3ccc(N)cc3)c2)cc1 | 1.3 |  | 70 |  | 
6 | Nc1ccc(-c2cc(-c3ccc(N4CCOCC4)cc3)cc(-c3ccc(N)cc3)[te+]2)cc1 | 1.9 |  | 1400 |  | 
7 | CN(C)c1ccc(-c2cc(-c3ccc(N)cc3)[s+]c(-c3ccc(N)cc3)c2)cc1 | 1.9 |  | 100 |  | 
8 | CN(C)c1ccc(-c2cc(-c3ccccc3)cc(-c3ccc(N)cc3)[se+]2)cc1 | 1.3 |  | 400 |  | 
9 | CN(C)c1ccc(-c2cc(-c3ccc(N(C)C)cc3)[s+]c(-c3ccc(N(C)C)cc3)c2)cc1 | 2.2 | 2.5 | 500 | 200 | 
10 | CN(C)c1ccc(-c2cc(-c3ccc(N)cc3)[se+]c(-c3ccc(N4CCOCC4)cc3)c2)cc1 | 1 | 21 | 1500 | 70 | 
11 | Nc1ccc(-c2cc(-c3ccc(N4CCOCC4)cc3)cc(-c3ccccc3)[se+]2)cc1 | 1.2 |  | 6500 |  | 
12 | Nc1ccc(-c2cc(-c3ccccc3)cc(-c3ccc(N4CCOCC4)cc3)[te+]2)cc1 | 1 |  | 70 |  | 
13 | Nc1ccc(-c2cc(-c3ccc(N4CCOCC4)cc3)cc(-c3ccc(N)cc3)[s+]2)cc1 | 1.8 |  | 800 |  | 
14 | Nc1ccc(-c2cc(-c3ccccc3)cc(-c3ccc(N4CCOCC4)cc3)[s+]2)cc1 | 1.1 |  | 1800 |  | 
15 | CN(C)c1ccc(-c2cc(-c3ccc(N)cc3)[s+]c(-c3ccc(N4CCOCC4)cc3)c2)cc1 | 0.9 |  | 900 |  | 
16 | Nc1ccc(-c2cc(-c3ccc(N4CCOCC4)cc3)cc(-c3ccc(N4CCOCC4)cc3)[se+]2)cc1 | 1.2 | 3.6 | 6900 | 1900 | 
17 | Nc1ccc(-c2cc(-c3ccc(N4CCOCC4)cc3)cc(-c3ccc(N)cc3)[se+]2)cc1 | 1.5 | 3.2 | 3800 | 1200 | 
18 | CN(C)c1ccc(-c2cc(-c3ccccc3)[se+]c(-c3ccc(N)cc3)c2)cc1 | 1.2 | 13 | 2600 | 200 | 
19 | c1cc(N2CCOCC2)ccc1-c1cc(-c2ccc(N3CCOCC3)cc2)[se+]c(-c2ccc(N3CCOCC3)cc2)c1 | 1.2 | 9 | 7200 | 800 | 
20 | Nc1ccc(-c2cc(-c3ccc(N4CCOCC4)cc3)cc(-c3ccc(N4CCOCC4)cc3)[s+]2)cc1 | 1.3 | 33 | 66000 | 2000 | 
21 | CN(C)c1ccc(-c2cc(-c3ccc(N(C)C)cc3)[se+]c(-c3ccc(N(C)C)cc3)c2)cc1 | 2.2 | 1.7 | 500 | 300 | 
22 | CN(C)c1ccc(-c2cc(-c3ccc(N)cc3)[te+]c(-c3ccc(N4CCOCC4)cc3)c2)cc1 | 1 |  |  |  | 500
23 | CN(C)c1ccc(-c2cc(-c3ccc(N)cc3)[te+]c(-c3ccc(N)cc3)c2)cc1 | 2 |  | 500 |  | 
